The nature of series [1]: Toxicity in NMRI mouse infected with Helicobacter pylori SS1 assessed as change in body weight at 10 to 20 mg/100g, po administered daily via gavage for 8 days starting from 1 week post-infection. To be noted: in vivo. In kind it is organism-based. The procedure, abridged: (§1)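 Female 6-week-old SPF NMRI mice infected orogastrically with Hp SS1 on days 1 and 3. Compound in 5–10% DMSO/olive oil (100 μL) given by daily oral gavage for 8 days from day 8. Body weight and appetite were monitored during treatment; infected controls received vehicle alone.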

A short description of series [2]: Toxicity in NMRI mouse infected with Helicobacter pylori SS1 assessed as change in appetite at 10 to 20 mg/100g, po administered daily via gavage for 8 days starting from 1 week post-infection. In kind it is organism-based. To be noted: in vivo. In short, it runs like this: as §1
Series [3] deals with T1, Flavodoxin (Helicobacter pylori (strain ATCC 700392 / 26695) (Campylobacter pylori)) (UniProt O25776).
T1 sequence (whole entry): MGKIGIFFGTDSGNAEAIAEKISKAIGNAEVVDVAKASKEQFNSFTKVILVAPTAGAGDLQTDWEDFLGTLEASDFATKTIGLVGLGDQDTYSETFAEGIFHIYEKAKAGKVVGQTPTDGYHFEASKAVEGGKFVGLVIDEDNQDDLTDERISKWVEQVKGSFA
Kind of series: Inhibition of flavodoxin in Helicobacter pylori SS1 assessed as reduction in bacterial growth measured after 48 hrs by resazurin staining-based microdilution method. In short, it runs like this: (§2)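 Broth microdilution in brain heart infusion with 4% FBS. Inoculum diluted to OD600 0.01. Two-fold dilutions from a DMSO stock cover 64–0.031 μg/mL, with DMSO ≤1% v/v. Incubated 48 h at 37 °C under microaerophilic conditions. MIC is the lowest concentration giving complete growth inhibition, read by resazurin colour change and confirmed by spotting on blood agar. Run twice in triplicate.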

Series [4] in a line: Therapeutic index, ratio of MCC50 for human HeLa cells to MIC for inhibition of flavodoxin in Mnz-resistant Helicobacter pylori NCTC 11637 ATCC 43504 assessed as reduction in bacterial growth. As to conditions: read-out: TI. In kind it is toxicity. In short, it runs like this: (§3)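 TI is MCC50/MIC. For MCC50, HeLa cells (30 000/well, DMEM with 10% FBS) were exposed to compound at 25–1000 μM final. Viability by XTT at 450/650 nm; MCC50 is the concentration giving 50% lysis from viability curves. Run twice in triplicate.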

The subject of the next series is Staphylococcus aureus. Kind of series: Effect on growth of Staphylococcus aureus ATCC 1228 after 48 hrs by resazurin-dye based microdilution assay. In kind it is organism-based. In general terms: Resazurin is reduced to fluorescent resorufin, in cell work by metabolically active cells.
Series [5] deals with T1, Flavodoxin (Helicobacter pylori (strain ATCC 700392 / 26695) (Campylobacter pylori)). As to the kind of experiment: Inhibition of flavodoxin in Mnz-resistant Helicobacter pylori NCTC 11637 ATCC 43504 assessed as reduction in bacterial growth measured after 48 hrs by resazurin staining-based microdilution method. To be noted: Helicobacter pylori NCTC 11637 = CCUG 17874 = ATCC 43504. The procedure, abridged: as §2

Series [6] shares this target. Kind of series: Inhibition of flavodoxin in Helicobacter pylori ATCC 700392 26695 assessed as reduction in bacterial growth measured after 48 hrs by resazurin staining-based microdilution method. To be noted: Helicobacter pylori 26695. In short, it runs like this:
as §2

Series [7] can be described thus: Toxicity in NMRI mouse assessed as change in body weight at 10 to 20 mg/100g, po administered daily via gavage for 8 days. In kind it is organism-based. To be noted: in vivo, 192 h.
For another series, the system named is Escherichia coli. Kind of series: Effect on growth of Escherichia coli DH5[alpha] after 48 hrs by resazurin-dye based microdilution assay. In kind it is organism-based.
The subject of series [8] is Helicobacter pylori. Kind of series: Antibacterial activity against Helicobacter pylori SS1 infected in NMRI mouse assessed as reduction in gastric colonization at 20 mg/100g, po administered daily via gavage for 8 days starting from 1 week post-infection and measured 8 days post-last dose. In kind it is functional, organism-based. The procedure, abridged:
(§4)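 Female 6-week-old SPF NMRI mice, 7 per condition, infected orogastrically on days 1 and 3 with 100 μL Hp SS1 (5 × 10^8 CFU/mL). From day 8, compound given daily by oral gavage for 8 days in 100 μL of 5–10% DMSO/95–90% olive oil. Sacrificed day 24; stomach homogenate CFU/g counted after 5 days microaerophilic culture at 37 °C. Infected vehicle-treated controls; Mann-Whitney U and unpaired t tests, p ≤ 0.05.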

Series [9] relates to Helicobacter pylori. Kind of series: Antibacterial activity against Helicobacter pylori SS1 infected in NMRI mouse assessed as bacterial eradication at 20 mg/100g, po administered daily via gavage for 8 days starting from 1 week post-infection and measured 8 days post-last dose. In kind it is functional, organism-based. In short, it runs like this:
as §4

The target of series [10] is T1, Flavodoxin (Helicobacter pylori (strain ATCC 700392 / 26695) (Campylobacter pylori)). As to the kind of experiment: Binding affinity to Helicobacter pylori flavodoxin by thermal upshift assay.
Series [11] in a line: Therapeutic index, ratio of MCC50 for human HeLa cells to MIC for inhibition of flavodoxin in Helicobacter pylori ATCC 700392 26695 assessed as reduction in bacterial growth. In kind it is toxicity. As to conditions: HeLa cells versus Helicobacter pylori ATCC 700392 26695, read-out: TI. The procedure, abridged:
as §3

Series [12] concerns the target T1, Flavodoxin (Helicobacter pylori (strain ATCC 700392 / 26695) (Campylobacter pylori)). Kind of series: Binding affinity to Helicobacter pylori flavodoxin by isothermal titration calorimetric method.
The nature of series [13]: Cytotoxicity against human HeLa cells assessed as reduction in cell viability by XTT assay. In kind it is cell-based. As to conditions: read-out: MCC50. The procedure, abridged: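 HeLa cells grown in DMEM with 10% FBS, penicillin and streptomycin at 37 °C, 5% CO2; 30 000 cells/well. XTT viability read at 450 and 650 nm. MCC50 (50% lysis) came from viability-versus-concentration curves. Two experiments, each in triplicate.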

Series [14] can be described thus: Toxicity in NMRI mouse assessed as change in body weight at 0.1 to 1 mg/100g, po administered daily via gavage for 8 days. In kind it is organism-based. As to conditions: in vivo, 192 h.
Series [15] is described as follows: Therapeutic index, ratio of MCC50 for human HeLa cells to MIC for inhibition of flavodoxin in Helicobacter pylori SS1 assessed as reduction in bacterial growth. In kind it is toxicity. As to conditions: HeLa cells versus Helicobacter pylori SS1, read-out: TI. The procedure, abridged: as §3
Series [16] can be described thus: Toxicity in NMRI mouse infected with Helicobacter pylori SS1 assessed as change in appetite at 0.1 to 1 mg/100g, po administered daily via gavage for 8 days starting from 1 week post-infection. In kind it is organism-based. To be noted: in vivo.
The nature of series [17]: Toxicity in NMRI mouse infected with Helicobacter pylori SS1 assessed as change in body weight at 0.1 to 1 mg/100g, po administered daily via gavage for 8 days starting from 1 week post-infection. In kind it is organism-based. To be noted: in vivo.
The test system of series [18] is Helicobacter pylori. As to the kind of experiment: Antibacterial activity against Helicobacter pylori SS1 infected in NMRI mouse assessed as reduction in gastric colonization at 0.1 to 1 mg/100g, po administered daily via gavage for 8 days starting from 1 week post-infection and measured 8 days post-last dose. In kind it is functional, organism-based. The procedure, abridged:
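From day 8, compound given daily by oral gavage for 8 days in 100 μL of 5–10% DMSO/95–90% olive oil. Sacrificed day 24; stomach homogenate CFU/g counted after 5 days microaerophilic culture at 37 °C. Infected vehicle-treated controls; Mann-Whitney U and unpaired t tests, p ≤ 0.05.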

Series [19] in a line: Therapeutic index, ratio of MCC50 for human HeLa cells to MIC for inhibition of flavodoxin in clarithromycin/metronidazole-resistant Helicobacter pylori isolate 6 assessed as reduction in bacterial growth. In kind it is toxicity. To be noted: read-out: TI. In short, it runs like this:
as §3

Series [20] can be described thus: Therapeutic index, ratio of MCC50 for human HeLa cells to MIC for inhibition of flavodoxin in clarithromycin/metronidazole-resistant Helicobacter pylori isolate 4 assessed as reduction in bacterial growth. In kind it is toxicity. As to conditions: read-out: TI. The procedure, abridged:
as §3

The nature of series [21]: Therapeutic index, ratio of MCC50 for human HeLa cells to MIC for inhibition of flavodoxin in metronidazole-resistant Helicobacter pylori isolate 2 assessed as reduction in bacterial growth. In kind it is toxicity. As to conditions: read-out: TI. The procedure, abridged: as §3
Series [22] in a line: Therapeutic index, ratio of MCC50 for human HeLa cells to MIC for inhibition of flavodoxin in metronidazole-resistant Helicobacter pylori isolate 1 assessed as reduction in bacterial growth. In kind it is toxicity. To be noted: read-out: TI. The procedure, abridged:
as §3

Series [23] is described as follows: Therapeutic index, ratio of MCC50 for human HeLa cells to MIC for inhibition of flavodoxin in metronidazole-resistant Helicobacter pylori isolate 3 assessed as reduction in bacterial growth. In kind it is toxicity. To be noted: read-out: TI. The procedure, abridged:
as §3

Series [24] can be described thus: Therapeutic index, ratio of MCC50 for human HeLa cells to MIC for inhibition of flavodoxin in rifampicin-resistant Helicobacter pylori isolate 5 assessed as reduction in bacterial growth. In kind it is toxicity. To be noted: read-out: TI. The procedure, abridged:
as §3

Converted amounts (≈) assume the structure as drawn. The source made the active and inactive calls. The calls are words filed in the database; no cut-off is given here.

In the case of `NCCc1cc(C(F)(F)F)cc(C(F)(F)F)c1`, the Activity entry (in series [1]; in series [2]; in the series with Staphylococcus aureus; in [7]; with Escherichia coli) was “Non-Toxic” each time. Besides, the MIC was > 249 µM in series [3], 31 µM (≈ 7.97 µg/mL) in [5] and 31 µM (≈ 7.97 µg/mL) in series [6]. In addition, the selectivity ratio in [4] and in series [11] was > 16 each time. The outcome (in the series with Helicobacter pylori [8]; in the series on Helicobacter pylori [9]; in series [10]; in [12]) was Active. The CC50 in series [13] was > 500 µM.

In the case of `O=[N+]([O-])/C=C/c1cc(C(F)(F)F)cc(C(F)(F)F)c1`, the figures for the MIC in [3], in series [5] and in [6] were 1.8 µM (≈ 0.513 µg/mL), 3.5 µM (≈ 0.998 µg/mL) and 1.8 µM (≈ 0.513 µg/mL), respectively. The results for the selectivity ratio in [4], in [15] and in [11] were 4.3, 8.3 and 8.3, respectively. The Activity entry (in series [14]; in the series with Staphylococcus aureus; with Escherichia coli; in [16]; in [17]) was “Non-Toxic” each time. Besides, the outcome in series [10] and in series [12] was Active. Moreover, in series [13], the CC50 was 15 µM. Besides, the outcome with Helicobacter pylori [18] was inactive.

For the compound `O=[N+]([O-])CCc1cc(C(F)(F)F)cc(C(F)(F)F)c1`, the Activity result (in [1]; in series [2]; with Staphylococcus aureus; in series [7]; in the series on Escherichia coli) was “Non-Toxic” each time. Also, the selectivity ratio in series [19] is 9; in series [4], > 18; in series [15] it was > 4.5; in [20], 9; in series [11] it was > 18; in series [21] it was 9. Moreover, the selectivity ratio in series [22], in [23] and in series [24] was 9 throughout. Further, the MIC was 223 µM (≈ 64 µg/mL) in series [3], 56 µM (≈ 16.1 µg/mL) in series [5] and 56 µM (≈ 16.1 µg/mL) in [6]. Further, the outcome (in the series on Helicobacter pylori [9]; in series [10]; in series [12]) was Active. Moreover, in [13], the CC50 was > 1000 µM.

The values above are taken from ChEMBL document CHEMBL4364284, “Design, Synthesis, and Efficacy Testing of Nitroethylene- and 7-Nitrobenzoxadiazol-Based Flavodoxin Inhibitors against Helicobacter pylori Drug-Resistant Clinical Strains and in Helicobacter pylori-Infected Mice” (J Med Chem, 2019).
